In brackets after ≈: the same amount, converted by molar mass. Activity calls are given as the source filed them. The calls are words filed in the database; no cut-off is given here.
Columns and labels:
HepG2 [1] = assay: Cellular uptake in human HepG2 cells at 20 uM after 4 hrs by fluorescence spectrophotometry; type: ADME, cell-based; details: hepg2, 4 h
Summary of the method: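 HepG2 cells were incubated with 20 μM photosensitizer for different times and intracellular concentration was measured at each time point. Mean ± SD, three replicates.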

[2] = Octanol-water partition coefficient, log P of the compound; type: physicochemical
HepG2 [3] = assay: Photocytotoxicity against human HepG2 cells assessed as cell viability at 20 uM incubated for 4 hrs prior to 630 mW laser irradiation for 10 mins followed by 24 hrs incubation in dark by CCK-8 assay; type: functional; details: for viability at 20 µM: HepG2, light or radiation study, read-out: Activity
Summary of the method: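 HepG2 cells were incubated with 20 μM photosensitizer for 4 h and split into two equal series. One series received 800 nm femtosecond laser light (1.64 W cm−2, 1 kHz, 130 fs) for 10 min; the other stayed dark as control. Both were held 24 h in the dark before viability was read. Photosensitizer-free cells were also irradiated. Mean ± SD, three replicates.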

HepG2 [4] = assay: Intracellular ROS generation in human HepG2 cells at 20 uM after 4 hrs by DCFH-DA-based fluorescence analysis; type: functional, cell-based
Summary of the method: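 Intracellular ROS in HepG2 cells was detected with the probe 2,7-dichlorodihydrofluorescein diacetate (DCFH-DA), which ROS convert to fluorescent 2,7-dichlorofluorescein.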

HepG2 [5] = assay: Dark cytotoxicity against human HepG2 cells after 24 hrs by CCK-8 assay; type: cell-based; details: HepG2, 24 h
Summary of the method: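 HepG2 cells exposed to a range of photosensitizer concentrations (tested up to 50 μM) for 24 h without light before the viability test. IC50 is the concentration giving 50% growth inhibition.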

HepG2 [6] = assay: Photocytotoxicity against human HepG2 cells assessed as growth inhibition incubated for 4 hrs in dark prior to 20 mW cm'-2 laser irradiation for 20 mins followed by 24 hrs incubation in dark by CCK8 assay; type: functional, cell-based; details: HepG2, light or radiation study
Summary of the method: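 HepG2 cells were loaded with photosensitizer for 4 h and then irradiated with a 532 nm laser for 20 min at 20 mW cm−2. They were kept in the dark for 24 h before the viability test. IC50 is the concentration giving 50% growth inhibition.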

[7] = Drug uptake in human HepG2 cell mitochondria at 10 uM after 4 hrs by confocal laser scanning microscopy; type: ADME; details: hepg2, 4 h
[8] = Solubility of the compound in PBS buffer at pH 7.4; type: physicochemical

Row | SMILES | Drug uptake (HepG2 [1]) | logP [2] | Activity (HepG2 [3]) | Activity (HepG2 [4]) | IC50 (HepG2 [5]) | IC50 (HepG2 [6]) | Drug uptake [7] | solubility [8] | viability at 20 µM (HepG2 [3])
1 | COCCOCCOCCOCCN(C)c1ccc(/C=C/C(=O)c2cc3ccc(OCCOCCOCCOC)cc3oc2=O)cc1 | Active | 1.4 | inactive | Active | > 50 µM | > 50 µM | Not Active | 700 µg/mL (≈ 1060 µM) | 
2 | COCCOCCOCCOCCN(CCOCCOCCOCCOC)c1ccc(/C=C/C(=O)c2cc3ccc(OCCOCCOCCOC)cc3oc2=O)cc1 | Active | 0.3 | inactive | Active | > 50 µM | > 50 µM | Not Active | > 10000 µg/mL | 
3 | CCN(CC)c1ccc(/C=C/C(=O)c2cc3ccc(OCCOCCOCCOC)cc3oc2=O)cc1 | Active | 3 |  | Active | > 50 µM | 8.1 µM | Active | 1.1 µg/mL (≈ 2.16 µM) | 70%
4 | CCN(CC)c1ccc2cc(C(=O)/C=C/c3ccc(N(C)CCOCCOCCOCCOC)cc3)c(=O)oc2c1 | Active | 3.4 |  | Active | > 50 µM | 3.9 µM | Active | 26 µg/mL (≈ 45.9 µM) | 20%
5 | CCN(CC)c1ccc2cc(C(=O)/C=C/c3ccc(N(CCOCCOCCOCCOC)CCOCCOCCOCCOC)cc3)c(=O)oc2c1 | Active | 2.2 |  | Active | > 50 µM | 4.6 µM | Active | 750 µg/mL (≈ 1010 µM) | 30%
